The values below come from the RNAGym collection of RNA variant scans (doi:10.1038/s41586-018-0170-7).

B1: tRNA (parent)
chain: GUUCCGUUGGCGUAAUGGUAACGCGUCUCCCUCCUAAGGAGAAGACUGCGGGUUCGAGUCCCGUACGGAACG

Variants of B1 are the subject of the series. Put plainly: yeast fitness, log relative to wild type (ln ratio); higher = fitter; tRNA-Arg(CCU), competitive growth, 37 C, 1 M NaCl. An outline of the steps: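 In BY4742 missing the chromosomal gene, a combinatorial tRNA-Arg(CCU) variant library was maintained on a HIS3 centromeric plasmid. Selection ran ~6.5 generations (~26.5 h) in SC-HIS 1M NaCl at 37 °C, following 4 generations in SC-HIS at 30 °C, with three outputs per input and variant counts by 125 bp paired-end Illumina sequencing. Fitness is the natural log of a genotype's generations relative to the wild type's, with generations taken as inverse-variance-weighted, OD-scaled log2 output/input frequency.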
Take G1A U2G G6A A43C C46U C66A A70G C71U: the “yeast fitness (ln)” value was -0.169.
With G1A U2G G6A C27U C46U A70G, the “yeast fitness (ln)” value is -0.237.
G1A U2G G6A C27U C46U A70U: the “yeast fitness (ln)” value was -0.189.
Take G1A U2G G6A A43C C66U A70U C71U: the “yeast fitness (ln)” value was -0.443.
Regarding G1A U2G G6A C27U C46U C66A A69G A70G C71U, the “yeast fitness (ln)” value is -0.317.
Under G1A U2G G6A C27U C66U A69G A70G stands -0.431; under G1A U2G G6A C27U C66U A69G A70U, -0.26.
Turning to G1A U2G G6A A43C C71U, the “yeast fitness (ln)” value was -0.276.
For G1A U2G G6A C27U A69G A70G, the “yeast fitness (ln)” value is -0.428.
The figure for G1A U2G G6A C27U A69G A70U is -0.256; for G1A U2G G6A C27U C46U it is -0.154; for G1A U2G G6A C27U C66U A70G C71U it is -0.309.
Regarding G1A U2G G6A C27U A43C C46U, the “yeast fitness (ln)” value was -0.242.
In the case of G1A U2G G6A C27U A43C C46U A69G A70U C71U, the “yeast fitness (ln)” value was -0.443.
With G1A U2G G6A C46U C66U A70G, the “yeast fitness (ln)” value was -0.11.
Turning to G1A U2G G6A A70G C71U, the “yeast fitness (ln)” value was -0.172.
In the case of G1A U2G G6A C27U A43C C66U A69G A70U C71U, the “yeast fitness (ln)” value was -0.489.
G1A U2G G6A C27U C46U C66A A70U C71U: the “yeast fitness (ln)” value is -0.249.
G1A U2G G6A C46U C66A A70G C71U: the “yeast fitness (ln)” value was -0.185.
In the case of G1A U2G G6A C27U A69G A70U C71U, the “yeast fitness (ln)” value was -0.526.
Under G1A U2G G6A A69G A70G C71U stands -0.298; under G1A U2G G6A C27U C46U C66U A70U C71U, -0.0596; under G1A U2G G6A A43C C46U A70U C71U, -0.14.
Take G1A U2G G6A C27U C46U C71U: the “yeast fitness (ln)” value is -0.182.
Consider G1A U2G G6A C46U A69G A70G C71U, for which the “yeast fitness (ln)” value was -0.162.
With G1A U2G G6A C27U A43C A69G A70U C71U, the “yeast fitness (ln)” value is -0.484.
For the variant G1A U2G G6A C46U C66A A70U C71U, the “yeast fitness (ln)” value was -0.134.
As to G1A U2G G6A C46U C66U A69G A70G, the “yeast fitness (ln)” value is -0.18.
The figure for G1A U2G G6A C46U C66U A69G A70U is -0.383; for G1A U2G G6A C27U C46U A70G C71U it is -0.244; for G1A U2G G6A A43C C46U C66A A70U C71U it is -0.282.
For G1A U2G G6A C46U A69G A70U C71U, the “yeast fitness (ln)” value was -0.259.
With G1A U2G G6A C27U A70G C71U, the “yeast fitness (ln)” value was -0.336.
For the variant G1A U2G G6A C27U A69G A70G C71U, the “yeast fitness (ln)” value is -0.443.
Take G1A U2G G6A C27U C46U C66A A70G C71U: the “yeast fitness (ln)” value is -0.282.
With G1A U2G G6A C27U C66U A69G A70U C71U, the “yeast fitness (ln)” value was -0.479.
Under G1A U2G G6A C46U C66A A69G A70G C71U stands -0.354.
For G1A U2G G6A C27U A43C C46U C66A C71U, the “yeast fitness (ln)” value is -0.323.
For G1A U2G G6A A43C A70G C71U, the “yeast fitness (ln)” value was -0.224.
As for G1A U2G G6A C27U C46U C66U A69G A70G C71U, the “yeast fitness (ln)” value was -0.407.
The figure for G1A U2G G6A A69G C71U is -0.244.
The figure for G1A U2G G6A A43C C66U A69G A70U is -0.45; for G1A U2G G6A C46U C66A A70U it is -0.189.
Turning to G1A U2G G6A C27U A43C C46U C66U A69G A70U C71U, the “yeast fitness (ln)” value was -0.384.
Under G1A U2G G6A C27U A43C C46U A69G A70G C71U stands -0.424.
Under G1A U2G G6A C27U C66U stands -0.221.
For G1A U2G G6A A43C C46U A69G C71U, the “yeast fitness (ln)” value is -0.206.
Regarding G1A U2G G6A C27U A70U C71U, the “yeast fitness (ln)” value was -0.264.
As to G1A U2G G6A C27U A43C C66U A70G C71U, the “yeast fitness (ln)” value was -0.479.
Under G1A U2G G6A A43C C46U C66U A69G A70U C71U stands -0.425; under G1A U2G G6A C27U A43C C46U C66U A70U C71U, -0.645.
Regarding G1A U2G G6A A43C C66U A69G A70G C71U, the “yeast fitness (ln)” value is -0.612.
Under G1A U2G G6A C27U C46U C66U A70G C71U stands -0.243; under G1A U2G G6A C27U A43C C46U A69G C71U, -0.283.
The figure for G1A U2G G6A C27U A43C C46U A69G A70G is -0.382.
Under G1A U2G G6A C27U A43C C46U A69G A70U stands -0.279; under G1A U2G G6A C27U C46U A69G A70G C71U, -0.332; under G1A U2G G6A A43C A70U, -0.216.
Consider G1A U2G G6A A43C A70G, for which the “yeast fitness (ln)” value is -0.304.
With G1A U2G G6A C27U A43C C46U C66A A70U, the “yeast fitness (ln)” value was -0.219.
Under G1A U2G G6A C27U C46U C66U A69G A70U stands -0.219.
Under G1A U2G G6A C27U C46U C66U A69G A70G stands -0.272; under G1A U2G G6A A43C C46U C66U A69G A70G, -0.275; under G1A U2G G6A A43C C46U C66U A69G A70U, -0.306.
Regarding G1A U2G G6A C27U A43C C71U, the “yeast fitness (ln)” value is -0.357.
As to G1A U2G G6A C27U A43C C46U C66U A70U, the “yeast fitness (ln)” value is -0.226.
Consider G1A U2G G6A C27U A43C C46U C66U A70G, for which the “yeast fitness (ln)” value is -0.216.
For the variant G1A U2G G6A C27U A43C C66U A69G A70G C71U, the “yeast fitness (ln)” value was -0.563.
The figure for G1A U2G G6A C46U A70G C71U is -0.245; for G1A U2G G6A A43C C46U C66U A69G A70G C71U it is -0.206; for G1A U2G G6A C27U C46U C66U C71U it is -0.196.
G1A U2G G6A C46U A70U C71U: the “yeast fitness (ln)” value was -0.559.
Take G1A U2G G6A C27U A43C C46U C66U A69G A70G: the “yeast fitness (ln)” value was -0.34.
Regarding G1A U2G G6A C27U A43C C46U C66U A69G A70U, the “yeast fitness (ln)” value was -0.436.
For the variant G1A U2G G6A C27U A43C, the “yeast fitness (ln)” value is -0.235.
As for G1A U2G G6A C27U C66U A70U C71U, the “yeast fitness (ln)” value was -0.164.
G1A U2G G6A C27U A43C C46U C66A A70G C71U: the “yeast fitness (ln)” value is -0.478.
Regarding G1A U2G G6A C27U A43C A70G C71U, the “yeast fitness (ln)” value is -0.344.
Regarding G1A U2G G6A C46U C66U A69G C71U, the “yeast fitness (ln)” value was -0.253.
The figure for G1A U2G G6A A43C C46U is -0.111.
Consider G1A U2G G6A A43C C46U A69G A70U, for which the “yeast fitness (ln)” value is -0.0779.
Consider G1A U2G G6A A43C C46U A69G A70G, for which the “yeast fitness (ln)” value was -0.292.
Take G1A U2G G6A C27U A43C A69G A70U: the “yeast fitness (ln)” value is -0.379.
Regarding G1A U2G G6A C27U A43C A69G A70G, the “yeast fitness (ln)” value is -0.341.
